Several values for one entry are separate records, joined by “and”; a condition that tells them apart may be missing. Identical values can stand only once. Like-named read-outs stand apart in the source and are kept apart here.
Experiments:
[1] = target: HIV-1 RT RNase H activity (wild type p66/p51) (Human immunodeficiency virus type 1, UniProt P03366); test: FRET-based RNase H assay, wild-type HIV-1 RT; type: biochemical
[2] = target: Thr473Cys RT (Human immunodeficiency virus type 1 group M subtype B, UniProt P03366, T1072C); test: RNase H inhibition, Thr473Cys RT; type: biochemical, HIV-1; details: Thr473 replaced with cysteine
[3] = test system: HIV-1 RT variant with Cys38 and Cys280 removed from p66 and p51; test: RNase H inhibition, RT variant lacking Cys38 and Cys280; type: biochemical; details: Cys38 and Cys280 removed from both subunits
[4] = target: HIV-1 RT DNA polymerase activity (Human immunodeficiency virus type 1, UniProt P03366); test: DNA polymerase activity in the absence of pyrophosphorolysis; type: biochemical; details: 50 μM, data not shown
[5] = target: HIV-1 RT Tyr501Trp (Human immunodeficiency virus type 1 group M subtype B, UniProt P03366, Y1100W); test: FRET-based RNase H assay, Tyr501Trp RT; type: biochemical
[6] = target: p66^501BpF/p51 RT (Human immunodeficiency virus type 1, UniProt P03366, Y1100X); test: FRET-based RNase H assay, Tyr501Bp-Phe RT; type: biochemical, HIV-1; details: for IC50: IC50, RNase H activity, Tyr501Bp-Phe RT
[7] = target: HIV-1 RT Tyr501Az-Phe (Human immunodeficiency virus type 1, UniProt P03366, Y1100X); test: FRET-based RNase H assay, Tyr501Az-Phe RT; type: biochemical
[8] = test system: HIV-1 RNase H activity; test: Yonetani–Theorell analysis of RNase H inhibition; type: biochemical; details: NSC727447 0.25–16 μM, β-thujaplicinol 0.1–0.4 μM; substrate 250 nM, enzyme 4 nM
Method in brief: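 FRET RNase H assay: 18-nt 3'-fluorescein RNA annealed to 5'-dabcyl DNA (250 nM), enzyme 4 nM. Test compound at 0, 0.25, 0.5, 1, 2, 4, 8, 16 μM, each at β-thujaplicinol 0, 0.1, 0.2, 0.4 μM. Substrate added to start; fluorescence followed for 60 min. Inverse rate (ΔRFU/min) fitted to the Yonetani–Theorell equation to obtain interaction term γ.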

[9] = test system: wild-type RT / RNA-DNA hybrid complex; test: Electrophoretic mobility shift analysis, wild-type RT on RNA/DNA hybrid; type: binding, HIV-1; details: 50 μM; gel-mobility shift
Method in brief: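 Mobility-shift assay: RT 250 nM with RNA/DNA hybrid 50 nM (14 nt RNA–8 nt DNA chimera annealed to 22 nt DNA, mimicking tRNA primer removal) in 50 mM Tris/HCl pH 7.8, 50 mM NaCl. Test compound 0.6–50 μM. Complexes resolved by nondenaturing electrophoresis and detected by autoradiography.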

CC(C)c1ccc(O)c(=O)c(O)c1 [β-thujaplicinol, reference compound]
IC50 [1]: 0.25 ± 0.023 µM

manicol [reference compound]
IC50 ([1]; read-out: IC50, RNase H activity, wild-type RT, FRET substrate): 0.6 ± 0.09 µM

NC(=O)c1c(N)sc2c1CCCCC2 [NSC727447, 2-amino-5,6,7,8-tetrahydro-4H-cyclohepta[b]thiophene-3-carboxamide]
sensitivity of mutant enzyme to inhibitor vs wild type [2]: increased sensitivity | sensitivity of mutant enzyme to inhibitor [3]: retained sensitivity | inhibition of DNA polymerase activity [4]: insensitive to inhibition | IC50 [5]: 70.6 µM | fold decrease in inhibitor potency vs wild type ([5]; Tyr501Trp RT vs wild type): ~ 11 fold | IC50 [6]: 197 µM and 196 µM | fold resistance vs wild type ([6]; p66^501BpF/p51 RT vs wild type): ~30 fold | IC50 [7]: 89.6 µM | fold decrease in inhibitor potency vs wild type ([7]; Tyr501Az-Phe RT vs wild type): 14 fold | mode of interaction with β-thujaplicinol (NSC18806), Yonetani–Theorell [8]: mutually exclusive inhibitors | effect on affinity of RT for RNA/DNA substrate [9]: unaffected | IC50 [1]: 6.6 µM

Cc1sc(NC(=O)c2ccco2)c(C(N)=O)c1C [NSC727448, N-[3-(aminocarbonyl)-4,5-dimethyl-2-thienyl]-2-furancarboxamide]
IC50 [6]: ~220 µM | IC50 [1]: ~5.5 µM

— article PMC2941776 (ACS chemical biology, 2008)
